# This is a sample that favours compounds with a hit; in the whole collection about 2.2% have one here.
# COUP-TFII inh: NR2F2 (human) inhibition, primary screen. P24468. HEK293T NGFI-A luciferase reporter, luminescence. inhibition, % at 8.6 µM. 370,000 tested, 0.7% active;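 active means inhibition above a per-plate cutoff, mean inhibition of test wells between control levels plus 3 SD, cut at about 38% in these data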;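 further: cells cotransfected with COUP-TFII expression vector driving the NGFI-A reporter; 0% = median of COUP-TF2 test wells and 100% = reporter-only cells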
# GalR3 antag: blocks the human galanin receptor 3; inhibition, % at 3 µM; HEK293 GalR3-CNG cAMP membrane potential fluorescence; galR3 body fused to GalR1 C-terminus; O60755; AID 651719; 360,000 tested, 0.44% active;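 active means inhibition above the screen-wide average plus 3 SD, cut at about 13% in these data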;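 further: forskolin and galanin both at EC90 stimulate the cells; cAMP rise reported by CNG channel membrane potential dye signal; 0% = forskolin plus galanin with DMSO and 100% = forskolin alone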
# Target sequence (O60755 1-299 limits assumed): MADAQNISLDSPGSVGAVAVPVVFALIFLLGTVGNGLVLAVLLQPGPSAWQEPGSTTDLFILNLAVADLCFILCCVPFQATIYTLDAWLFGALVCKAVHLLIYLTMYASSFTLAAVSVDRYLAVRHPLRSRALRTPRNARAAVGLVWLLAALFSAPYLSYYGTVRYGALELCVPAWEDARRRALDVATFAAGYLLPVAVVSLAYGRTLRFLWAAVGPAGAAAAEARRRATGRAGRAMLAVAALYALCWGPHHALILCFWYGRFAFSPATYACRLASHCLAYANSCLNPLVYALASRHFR
# SMARCA2 act: increases SMARCA2 function in MMTV reporter cells. activation, % at 9.1 µM. AID 652017. MG213 cells, MMTV-luciferase reporter, dexamethasone, overnight. 370,000 tested, 1% active; in the data active means activation above about 7.8%;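 further: 0% = vehicle wells and 100% = reference activator wells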
# NR2E3 ag-1: activates human NR2E3 receptor | AID 602229 | 360,000 tested, 0.35% active | CHO-S Gal4-NCOR/VP16-NR2E3 two-hybrid, luciferase | Q9Y5X4 | inhibition of corepressor binding, % at 3.98 µM;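 active means inhibition above the mean of all tested compounds plus 3 SD, cut at about 70% in these data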;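 further: 0% = DMSO with NR2E3 transfected cells and 100% = cells lacking NR2E3 construct; higher means lower luciferase signal from less NR2E3 corepressor binding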
# NR2E3 ag-2: activates human photoreceptor nuclear receptor NR2E3. Q9Y5X4. GST-NR2E3/biotin-RetCOR TR-FRET, 1536-well. inhibition of corepressor binding, % at 4.78 µM. 320,000 tested, 0.12% active;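 active means percent inhibition above the cutoff of mean plus 3 SD of all tested compounds, set per screening campaign, cut at about 20% in these data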;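 further: 0% = DMSO wells and 100% = biotin wells as full block of FRET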
#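 System: GST-tagged NR2E3 plus biotinylated RetCOR corepressor; Amount: 1.35 nM GST-tagged NR2E3 final; Dosing: single nominal compound dose of 4.8 µM; Schedule: 5 h incubation at 4 °C; Technique: TR-FRET with europium anti-GST and streptavidin-D2, 340 nm excitation; Controls: biotin wells as high control, 0.6% DMSO wells as low control.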
# SMARCA2 act conf: confirmation of SMARCA2 (BRM) function activators; shares compounds with SMARCA2 act; MG213 cells, MMTV-luciferase with dexamethasone, luminescence, overnight; MG213 cells expressing E1A, Rb sequestered; DMSO wells 0%, reference activator 100%; activation, % at 9.1 µM; 3,500 tested, 30% active;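 active means activation above its plate's cutoff, the mean activation of tested wells plus 3 SD, cut at about 7.9% in these data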
# VP16 Luc act: activates GAL4-VP16 luciferase, flagging SMARCA2 activator hits; shares compounds with SMARCA2 act; 3,500 tested, 41% active; HEK293 GAL4-VP16 pG5luc reporter, luciferase luminescence; scaled: DMSO wells 0%, SAHA wells 100%; activation, % at 9.1 µM;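 active means activation above the solvent-only control well mean plus 3 SD, averaged across control plates, cut at about 5.2% in these data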
# * = called active by the depositor; x = no result given.
SMILES,COUP-TFII inh,GalR3 antag,SMARCA2 act,NR2E3 ag-1,NR2E3 ag-2,SMARCA2 act conf,VP16 Luc act
N#C/C(=C(/O)c1ccc(F)cc1)c1nc2ccccc2s1,-9,-8,8.8*,-119,3,-3,8.9*
S=C(NC1CCCC1)N1CCOCC1,0,-3,8.2*,-8,5,-2,2
COc1ccccc1NS(=O)(=O)c1cccc(C(=O)NC2CCN(Cc3ccccc3)CC2)c1,x,x,x,35,1,x,x
CC(=O)Nc1ccc(-c2nc3c(C)cccc3[nH]2)cc1,-52,-3,13*,-127,2,20*,17*
N/C(CS(=O)(=O)c1ccccn1)=N\OC(=O)c1ccccc1Cl,-22,-5,11*,-69,2,3,8.0*
Cc1cccc(NC(=O)c2ccc(NCC3CCCO3)c([N+](=O)[O-])c2)c1 (stereo not drawn),-6,5,8.1*,-48,4,1,3
C/C(=N/NC(=O)Nc1ccccc1)c1ccc(C)cc1,-5,-4,8.7*,-61,2,3,0
COc1ccc(-c2cc3ccc(O)cc3oc2=O)cc1OC,-30,-6,8.5*,-19,6,6,3
CCCC[n+]1c(-c2ccc(Cl)cc2Cl)csc1Nc1ccccc1,9,-3,-2,-32,1,x,x
COc1ccc(-c2cc(C(=O)NC(Cc3cc4ccccc4[nH]3)C(=O)O)c(C)o2)cc1OC (stereo not drawn),-16,-4,11*,-48,3,9.9*,4
O=C1CSc2ccc(C(=O)N3CCCC(C(=O)N4CCN(c5ccc(F)cc5)CC4)C3)cc2N1 (stereo not drawn),17,x,-3,x,x,x,x
Cc1ccc(S(=O)(=O)/N=C2\C=C(Nc3cccc(C(=O)O)c3)C(=O)c3ccccc32)cc1,2,-2,1,-27,3,x,x
Cc1ccc(/C=N/Nc2cc(C)nc(NCc3ccccc3)n2)cc1,11,-10,2,1,-2,x,x
CCOc1cccc2cc(-c3nnc(NCc4ccco4)s3)c(=O)oc12,-8,-5,1,-5,-2,x,x
COc1ccc(Cn2cc(CN3[C@H](CC(C)C)COc4cc(Br)ccc4S3(=O)=O)nn2)cc1,-12,x,2,x,x,x,x
OCC1OC(n2cnc3c(SCc4ccccc4)ncnc32)C(O)C1O (stereo not drawn),-7,1,8.7*,-38,x,13*,1
Cc1cccc(-c2cccc3c4c([nH]c23)[C@@H]2C[C@H](N(C)C(=O)c3ccccc3C)[C@H]([C@H](C)O)C(=O)N2CC4)c1,3,x,1,x,x,x,x
Cc1ccc(C(=O)c2cc([N+](=O)[O-])ccc2N2CC(C)OC(C)C2)cc1 (stereo not drawn),12,-3,0,13,-2,x,x
COc1ccc(N2CC(C(=O)Nc3cccc(C)n3)CC2=O)cc1 (stereo not drawn),8,-2,8.0*,-11,2,1,2
O=C(O)c1ccc(COc2ccc3ccccc3c2)o1,-39,2,8.6*,-127,-1,2,8.7*
Cc1ccc(-n2c(SCC(=O)Nc3ccc(Oc4ccccc4)cc3)nnc2-c2cccc(C)c2)cc1,-5,x,-4,x,x,x,x
CC1(C)C(=O)OC(c2ccco2)C(C)(C)C1=O (stereo not drawn),-22,1,2,0,-1,x,x
CC(C)(C)c1ccc(-c2nnc(SCC(=O)c3ccc([N+](=O)[O-])cc3)n2-c2ccc(Cl)cc2)cc1,-5,x,1,x,x,x,x
O=C(c1cc(-c2ccc(Cl)cc2Cl)on1)N1CCCC1,-22,-1,0,-137,1,x,x
CCc1c(C)nc2cc(-c3ccc(OC)cc3)[nH]n2c1=O,-38,-4,8.9*,-63,-6,11*,11*
SMILES,COUP-TFII inh,GalR3 antag,SMARCA2 act,NR2E3 ag-1,NR2E3 ag-2,SMARCA2 act conf,VP16 Luc act
COc1ccc(C2CC(=O)C(c3cccc(C)c3)=CN2Cc2ccccc2)cc1 (stereo not drawn),4,-5,0,x,x,x,x
Cc1cc(OCC(=O)N(C)C2CCCCC2)cc(C)c1Cl,-6,-8,6,-56,4,x,x
O=C(NC(=S)Nc1ccc2c(c1)OCCO2)c1ccccc1,-47,-6,9.7*,-137,1,5,9.1*
Cc1ccccc1C(=O)N1CCC(C(=O)Nc2cccc(S(=O)(=O)N3CCCCC3)c2)CC1,34,-3,-4,10,-3,x,x
O=C(OCc1cn(Cc2c(F)cccc2F)nn1)N1CCCC1,-7,x,-2,x,x,x,x
CCOc1ccc(CCNC(=O)c2ccc(Cl)c(S(=O)(=O)N3CCOCC3)c2)cc1OCC,22,-6,-3,5,-2,x,x
c1ccc2oc(-c3ccc4nc[nH]c4c3)nc2c1,-36,3,9.6*,-171,3,10*,14*
COc1cccc(/C=C2\CC3(OC(=O)c4ccco4)CCCN2C3)c1 (stereo not drawn),9,x,-2,x,x,x,x
O=C1CN(C(=S)NC(=O)c2ccc(-c3ccccc3)cc2)CCN1,-45,5,10*,-32,0,7,4
COc1cccc(CN[C@@H]2CC[C@@]34CCCN3C(=O)CCC[C@H]4C2)c1,-9,x,x,x,x,x,x
O=[N+]([O-])c1ccc2c(c1)/C(=N\O)c1ccccc1-2,-8,-7,1,-22,1,x,x
Cn1c(SCC(=O)Nc2ccc3cn[nH]c3c2)nnc1-c1cccs1,6,-2,-1,1,2,x,x
N#Cc1c(/N=C/N2CCOCC2)sc2c1CCCCC2,-39,-3,18*,-142,2,7,12*
Cc1cccc(/C=N/Nc2nncc3ccccc23)c1,-26,0,12*,-109,-1,14*,8.8*
COc1ccc(NC(=O)C2CCCN(c3ncccn3)C2)cc1 (stereo not drawn),-34,-9,8.4*,-38,-2,6,5.2*
Cc1ccccc1NC(=S)N(Cc1ccco1)C(C)c1cccs1 (stereo not drawn),-2,-3,11*,11,-3,-4,-1
CC(C)c1ccc(NC(=O)COC(=O)C2CC3C=CC2C3)cc1 (stereo not drawn),-28,-5,8.2*,-2,x,3,2
O=C(COC(=O)c1ccc(Cl)c(S(=O)(=O)N2CCCCC2)c1)NC1CCCCC1,-6,0,15*,-29,x,2,-1
O=C(c1ccccc1)c1ccc2c(c1)OCCCO2,-38,-2,11*,-128,0,8.1*,8.9*
COc1cc(OC)cc(-c2nc3ccccc3s2)c1,-31,-8,8.2*,-109,2,11*,5
Cc1cccc(-c2nnc(-c3ccc4ccccc4c3)o2)c1,-29,-4,11*,-150,x,7,4
C[C@@H]1[C@H](O)[C@@H](C)/C=C/C=C/C=C/C=C/C=C/C=C/C=C/[C@H](OC2O[C@H](C)[C@@H](O)[C@H](N)[C@@H]2O)C[C@@H]2O[C@](O)(C[C@@H](O)C[C@@H](O)[C@H](O)CC[C@@H](O)C[C@@H](O)CC(=O)O[C@H]1C)C[C@H](O)[C@H]2C(=O)O (stereo partly drawn),10,x,-2,x,x,x,x

# Screens from PubChem BioAssay.
